STAT3 inh: IL-6 driven STAT3 reporter inhibitors, primary screen, U3A cells, luciferase, luminescence, MLSCN library | IL-6 STAT3-luciferase reporter; host cell line lacks STAT1 | inhibition, % at 5.5 µM | 190,000 tested, 0.89% active | AID 862, 2007;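 active means inhibition above the mean inhibition across all screened compounds plus 3 SD, cut at about 44% in these data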;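 further: 0% = DMSO only wells and 100% = 100 µM nifuroxazide control wells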
APP 5'UTR act: activators of APP 5'UTR luciferase reporter, primary screen, SH-SY5Y cells. activation, % at 2 µM. SH-SY5Y APP 5'UTR luciferase reporter, luminescence; zero percent = DMSO vehicle wells. AID 1276, 2008. 190,000 tested, 1% active;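 active means activation above a set limit, based on mean plus 3 SD of controls, cut at about 140% in these data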
STAT1 inh-1: STAT1 signaling inhibitors, primary screen, cell-based, HTS, luciferase reporter. NIH 3T3 STAT1-luciferase reporter, IFN-gamma, luminescence. inhibition, % at 5.5 µM. 200,000 tested, 0.35% active. AID 920, 2007;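 active means inhibition above a set limit, the mean inhibition across all tested compounds plus 3 SD, cut at about 34% in these data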;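 further: 0% = IFN-gamma with DMSO and 100% = IFN-gamma with 300 µM nifuroxazide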
NF-kB neuron act: activators of NF-kB expression in neurons, primary screen, cell-based, HTS; human neuronal cells, NF-kB reporter expression; active compounds read high; fold change at 12.5 µM; 190,000 tested, 1.6% active; in the data active means fold change above about 3.3
STAT1 act-1: STAT1 signaling activators, primary screen, cell-based, HTS, luciferase reporter. NIH 3T3 STAT1-luciferase reporter, IFN-gamma, luminescence; 100% = IFN-gamma alone, no compound. activation (% of control), % at 5.5 µM. 200,000 tested, 2.6% active. AID 932, 2007;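 active means activation above the screen-wide mean activation plus 3 SD, cut at about 130% in these data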;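 further: raw ratio to IFN-gamma control signal so 100% means no change and 0% no light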
STAT3 act-1: IL-6 driven STAT3 reporter potentiators, primary screen, U3A cells, luciferase, luminescence, MLSCN library; IL-6 STAT3-luciferase reporter; 100% = signal with IL-6 EC80 alone; AID 871, 2007; activation (% of control), % at 5.6 µM; 190,000 tested, 0.91% active;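 active means activation above the screen-wide mean of compound activation plus 3 SD, cut at about 130% in these data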;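 further: 0% = background luminescence of wells with medium and substrate only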
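Material: human STAT1-deficient U3A cells with stable STAT3-luciferase reporter / Probe or stimulus: IL-6 stimulus at 33 ng/mL final / Schedule: 1 h compound pre-exposure, 6 h IL-6 stimulation, 37 °C / Technique: luminescence / Read-out basis: percent of IL-6-only median luminescence / Control set: IL-6-only high control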
STAT3 act-2: STAT3 reporter potentiators, retest of hits, confirmation, U3A cells, luciferase, luminescence. shares compounds with STAT3 act-1. IL-6 potentiation; U3A cells lack STAT1; 100 means same as IL-6 alone. potentiation (% of control), % at 5.7 µM. 1,200 tested, 64% active. AID 1267, 2008;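 active means percent activation of the STAT3 luciferase reporter above a set limit taken from the earlier primary screen, cut at about 130% in these data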;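 further: 0% = background signal of medium plus substrate and 100% = median of IL-6 with DMSO wells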
NFkB act 2: NF-kB reporter activators in human cells, counter-screen for STAT3 activator project. NF-kappaB reporter activation. 1,200 tested, 11% active. shares compounds with STAT3 act-1. activation (% of control), % at 5.7 µM; in the data active means activation above about 120%;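 further: reporter induced by TNF-alpha stimulation; 100% = median of stimulated DMSO wells and 0% = no signal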
STAT1 act-2: STAT1 reporter activators, IFN-gamma induced, counter-screen for STAT3 activator project, cell-based, NIH 3T3, luciferase luminescence | activation (% of control), % at 5.7 µM | shares compounds with STAT3 act-1 | 1,200 tested, 13% active | NIH 3T3 STAT1-luciferase reporter;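 active means activation above the solvent-only control well mean plus 3 SD, set per screening run, cut at about 120% in these data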;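 further: 100% = IFN-gamma with DMSO median signal so 100% means no change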
STAT1 inh-2: STAT1 signaling inhibitors, confirmation, cell-based, HTS, luciferase reporter. 200 tested, 55% active. NIH 3T3 STAT1-luciferase reporter, IFN-gamma, luminescence. AID 1263, 2008. shares compounds with STAT1 inh-1. inhibition, % at 5.5 µM;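 active means triplicate mean inhibition exceeding the hit cutoff computed for the primary STAT1 screen, cut at about 35% in these data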;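 further: 0% = DMSO with IFN-gamma and 100% = 300 µM nifuroxazide with IFN-gamma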
NFkB inh: NF-kB reporter inhibitors, TNF-alpha stimulated, counter-screen for STAT1 inhibitor project, cell-based, HEK293T, luciferase luminescence; shares compounds with STAT1 inh-1; TNF-alpha induced; inhibition, % at 5.7 µM; 200 tested, 30% active; AID 1303, 2008;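 active means inhibition above the mean of solvent-only control wells plus 3 SD of those wells, cut at about 15% in these data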;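 further: 0% = DMSO with TNF-alpha and 100% = MG-132 control with TNF-alpha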
STAT3 inh 2: STAT3 reporter inhibition by STAT1 hits, counter-screen for STAT1 inhibitor project, U3A cells, luciferase, luminescence, triplicate. 200 tested, 20% active. shares compounds with STAT1 inh-1. IL-6 STAT3 luciferase reporter; cells lacking STAT1. inhibition, % at 5.7 µM;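 active means inhibition above the mean of solvent-only control wells plus 3 SD, set per campaign, cut at about 25% in these data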;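 further: 0% = IL-6 plus DMSO and 100% = IL-6 plus nifuroxazide control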
STAT1 activ conf: STAT1 signaling activators, confirmation, cell-based, HTS, luciferase reporter | shares compounds with STAT1 act-1 | NIH 3T3 STAT1-luciferase reporter, IFN-gamma potentiation, luminescence; 100% = IFN-gamma EC80 alone, no compound | activation (% of control), % at 5.7 µM | 1,200 tested, 97% active;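 active means activation above a set limit carried over from the earlier primary STAT1 screen, cut at about 140% in these data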;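 further: simple ratio to median IFN-gamma plus DMSO wells so 0% means no light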
NFkB act: NF-kB reporter activators, TNF-alpha stimulated, counter-screen for STAT1 activator project, cell-based, HEK293T, luciferase luminescence; shares compounds with STAT1 act-1; activation (% of control), % at 5.7 µM; 100% = TNF-alpha with vehicle only; AID 1306, 2008; 1,200 tested, 43% active;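 active means activation above the mean of solvent-only control wells plus 3 SD, set per campaign, cut at about 130% in these data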;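 further: TNF-alpha given at a submaximal dose yielding about 80% of full reporter signal; values are well signal over median control so 100% means no change and 0% no light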
STAT3 act STAT1c: STAT3 reporter activation by STAT1 hits, confirmation, counter-screen for STAT1 activator project, U3A cells, luciferase, luminescence. shares compounds with STAT1 act-1. IL-6; cells lack STAT1; 100 = IL-6 alone, no compound effect. activation (% of control), % at 5.7 µM. 1,200 tested, 46% active. AID 1316, 2008;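 active means activation above the solvent-only control well mean plus 3 SD, set per plate batch, cut at about 110% in these data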;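 further: 0% = no luminescence and 100% = median IL-6 plus DMSO wells; higher means more STAT3 reporter activation so hits are non-selective activators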
Starred values were filed as active, the others as inactive; · = no result given. A selection: hits, their analogues and other compounds. The true share with any hit is near 4.9%.

SMILES | STAT3 inh | APP 5'UTR act | STAT1 inh-1 | NF-kB neuron act | STAT1 act-1 | STAT3 act-1 | others
CCCC/C(=N\O)c1c[nH]c2ccccc12 | -40 | -6 | 10 | 1.2 | 90 | 141* | STAT3 act-2=155*;NFkB act 2=110;STAT1 act-2=103
Cc1cccc(N/N=C(\C(N)=O)C2=NC(C)(C)Cc3ccccc32)c1 | 5 | -11 | 4 | 1.3 | 96 | 99
CC(C)n1c(=O)c(C=Nc2cccc([N+](=O)[O-])c2)c(O)n(CCc2ccccc2)c1=O | -47 | 1 | 4 | 1.1 | 96 | 137* | STAT3 act-2=139*;NFkB act 2=103;STAT1 act-2=104
N=C1c2ccccc2CN1CC(=O)c1ccccc1 | -12 | 143* | -91 | 7.8* | 182* | 106 | STAT1 activ conf=154*;NFkB act=130;STAT3 act STAT1c=119*
O=C1N(CN2CCOCC2)c2ccccc2C1(O)c1c[nH]c2ccccc12 (stereo not given) | -40 | 3 | -2 | 0.98 | 102 | 136* | STAT3 act-2=121;NFkB act 2=100;STAT1 act-2=98
Cc1nc2ccccc2c(=O)n1-c1ccc(Cl)cc1[N+](=O)[O-] | 14 | -8 | -2 | 0.98 | 101 | 91
C=Cn1ccnc1P(=S)(c1ccc(Cl)cc1)c1nccn1C=C | 20 | 3 | -1 | 1 | 99 | 91
CCC(C)n1c(O)c(/C=N/Nc2ccccc2)c(=O)[nH]c1=S (stereo not given) | -2 | 2 | -9 | 1.8 | 108 | 98
O=C(Nc1ccc(OC(=O)N2CCCCC2)cc1)N1CCOCC1 | 22 | -52 | 36* | 0.64 | 66 | 84 | STAT1 inh-2=14;NFkB inh=5;STAT3 inh 2=12
CCCCn1c(=O)c(C(=O)Nc2ccccc2)c(O)c2ccccc21 | -61 | -20 | -5 | 1.1 | 103 | 154* | STAT3 act-2=161*;NFkB act 2=107;STAT1 act-2=102
COc1ccc(-n2c(O)c(C=Nc3c(C)n(C)n(-c4ccccc4)c3=O)c(=O)[nH]c2=O)cc1 | 8 | 10 | 0 | 1.3 | 100 | 97
CCc1ccc(C(=O)C23CN4CN(CN(C4)C2)C3)cc1 | -1 | -11 | -4 | 1.2 | 105 | 103
Nc1nonc1OCCCCOc1nonc1N | 1 | -5 | 3 | 1.1 | 95 | 103
Cc1ccc2cc(C=C(C#N)C#N)c(Cl)nc2c1 | -10 | · | -7 | 1.3 | 106 | 109
CSc1ccc(C(=O)C2CCCN(Cc3cc4ccccc4[nH]3)C2)cc1 (stereo not given) | -49 | 0 | 22 | 1.1 | 80 | 141* | STAT3 act-2=149*;NFkB act 2=101;STAT1 act-2=88
O=C(Nc1ccc(OC(=O)N2CCCC2)cc1)N1CCOCC1 | 10 | -4 | 1 | 1 | 99 | 95
COc1cccc(C(=O)C2CCCN(Cc3cccc4c3OCO4)C2)c1 (stereo not given) | 0 | 2 | 6 | 1 | 94 | 105
CC(=O)Nc1ccccc1C(=O)OCc1cccc(F)c1 | 0 | 3 | -93 | 1 | 184* | 107 | STAT1 activ conf=182*;NFkB act=124;STAT3 act STAT1c=108
c1ccc2c(CNC3CCCCCC3)c[nH]c2c1 | -67 | -20 | 7 | 1 | 94 | 152* | STAT3 act-2=139*;NFkB act 2=103;STAT1 act-2=93
CCCCn1c(=O)c(C(=O)Nc2ccsc2C(=O)OC)c(O)c2ccccc21 | -54 | 13 | 6 | 1 | 95 | 145* | STAT3 act-2=165*;NFkB act 2=112;STAT1 act-2=112
C[C@@H]1C(=O)O[C@@H]2[C@H](O)C34[C@@H]5OC(=O)C3(O[C@H]3OC(=O)[C@H](O)C34[C@H](C(C)(C)C)[C@H]5O)[C@@]12O (stereo not given in full) | 5 | 4 | 0 | 1 | 100 | 93
